From ChEMBL document CHEMBL3576819, “Design, synthesis, biological evaluation and molecular docking studies of phenylpropanoid derivatives as potent anti-hepatitis B virus agents” (Eur J Med Chem, 2015) come the findings set out here.

The nature of series [1]: Selectivity index, ratio of CC50 for human HepG2.2.15 cells to IC50 for Hepatitis B virus infected in human HepG2.2.15 cells assessed as inhibition of HBeAg secretion. The class given is functional. Summed up:
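Selectivity index computed as CC50/IC50, with CC50 from cell death of HepG2.2.15 cells after 9 days of treatment (OD 450 nm) and IC50 from 50% inhibition of HBeAg or HBsAg secretion in the same cells; medium with drug renewed every 3 d.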

The subject of series [2] is Hepatitis B virus. Briefly: Antiviral activity against Hepatitis B virus infected in human HepG2.2.15 cells assessed as inhibition of HBeAg secretion at 150 uM after 3 days by ELISA. The class given is functional. Conditions: HepG2 2.2.15, 72 h. Summed up:
(§1)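 HepG2.2.15 cells (MEM, 10% FBS, 380 µg/ml G418) seeded at 1×10^5 cells/ml, held 24 h at 37 °C, then treated with various drug concentrations; medium with drug renewed every 3 d for up to 9 d. Culture medium sampled on days 3, 6 and 9, stored at -20 °C, and assayed for secreted antigen. Lamivudine as positive control; IC50 = 50% inhibition of secretion; means of at least two experiments.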
For orientation: An ELISA detects its analyte on a solid surface through an enzyme-linked reagent.

Series [3] concerns Hepatitis B virus. Briefly: Antiviral activity against Hepatitis B virus infected in human HepG2.2.15 cells assessed as inhibition of HBV DNA copies per uL at 37.5 uM after 9 days by real-time fluorescence quantitative PCR analysis. Conditions: HepG2 2.2.15, 216 h. The class given is functional.
For series [4], the system named is Hepatitis B virus. In words: Antiviral activity against Hepatitis B virus infected in human HepG2.2.15 cells assessed as inhibition of HBsAg secretion at 37.5 uM after 6 days by ELISA. In kind it is functional. Conditions: HepG2 2.2.15, 144 h. A digest of the protocol: as §1
In series [5] the test system is Hepatitis B virus. Briefly: Antiviral activity against Hepatitis B virus infected in human HepG2.2.15 cells assessed as inhibition of HBsAg secretion at 300 uM after 6 days by ELISA. To be noted: HepG2 2.2.15, 144 h. The class given is functional. A digest of the protocol: as §1
Series [6] deals with Hepatitis B virus. In words: Antiviral activity against Hepatitis B virus infected in human HepG2.2.15 cells assessed as inhibition of HBeAg secretion at 37.5 uM after 9 days by ELISA. The class given is functional. To be noted: HepG2 2.2.15, 216 h. A digest of the protocol: as §1
A short description of series [7]: Cytotoxicity against human HepG2.2.15 cells assessed as cell death after 9 days by MTT assay. In kind it is cell-based, HepG2 2.2.15. A digest of the protocol: (§2)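 HepG2.2.15 cells (MEM, 10% FBS, 380 µg/ml G418, 37 °C, 5% CO2) seeded at 1×10^5 cells/ml, cultured 24 h, then exposed to various drug concentrations; drug-containing medium renewed every 3 d. OD read at 450 nm after 9 days; percent cell death calculated; CC50 = concentration killing 50% of cells. Means of at least two experiments.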
In general terms: Tetrazolium dyes change colour on reduction, which living cells bring about.

Series [8] relates to Hepatitis B virus. Briefly: Antiviral activity against Hepatitis B virus infected in human HepG2.2.15 cells assessed as inhibition of HBsAg secretion at 37.5 uM after 9 days by ELISA. The class given is functional. To be noted: HepG2 2.2.15, 216 h. Summed up:
as §1

In series [9] the test system is Hepatitis B virus. In words: Antiviral activity against Hepatitis B virus infected in human HepG2.2.15 cells assessed as inhibition of HBsAg secretion at 300 uM after 9 days by ELISA. The class given is functional. Conditions: HepG2 2.2.15, 216 h. A digest of the protocol: as §1
Series [10] relates to Hepatitis B virus. Briefly: Antiviral activity against Hepatitis B virus infected in human HepG2.2.15 cells assessed as inhibition of HBsAg secretion at 150 uM after 3 days by ELISA. The class given is functional. To be noted: HepG2 2.2.15, 72 h. Summed up: as §1
Series [11] has as its system Hepatitis B virus. Briefly: Antiviral activity against Hepatitis B virus infected in human HepG2.2.15 cells assessed as inhibition of HBsAg secretion at 75 uM after 9 days by ELISA. In kind it is functional. Conditions: HepG2 2.2.15, 216 h. A digest of the protocol: as §1
For series [12], the system named is Hepatitis B virus. Briefly: Antiviral activity against Hepatitis B virus infected in human HepG2.2.15 cells assessed as inhibition of HBsAg secretion at 300 uM after 3 days by ELISA. In kind it is functional. To be noted: HepG2 2.2.15, 72 h. A digest of the protocol:
as §1

Series [13] concerns Hepatitis B virus. Briefly: Antiviral activity against Hepatitis B virus infected in human HepG2.2.15 cells assessed as inhibition of HBsAg secretion at 75 uM after 3 days by ELISA. The class given is functional. Conditions: HepG2 2.2.15, 72 h. Summed up:
as §1

Series [14] has as its system Hepatitis B virus. Briefly: Antiviral activity against Hepatitis B virus infected in human HepG2.2.15 cells assessed as inhibition of HBV DNA copies per uL at 150 uM after 9 days by real-time fluorescence quantitative PCR analysis. In kind it is functional. To be noted: HepG2 2.2.15, 216 h.
For series [15], the system named is Hepatitis B virus. In words: Antiviral activity against Hepatitis B virus infected in human HepG2.2.15 cells assessed as inhibition of HBV DNA copies per uL at 300 uM after 6 days by real-time fluorescence quantitative PCR analysis. The class given is functional. To be noted: HepG2 2.2.15, 144 h.
The subject of series [16] is Hepatitis B virus. Briefly: Antiviral activity against Hepatitis B virus infected in human HepG2.2.15 cells assessed as cell survival at 300 uM after 9 days (reference value: 100%). In kind it is functional. To be noted: HepG2 2.2.15, 216 h. A digest of the protocol: as §2
Series [17] has as its system Hepatitis B virus. In words: Antiviral activity against Hepatitis B virus infected in human HepG2.2.15 cells assessed as inhibition of HBV DNA copies per uL at 37.5 uM after 6 days by real-time fluorescence quantitative PCR analysis. The class given is functional. To be noted: HepG2 2.2.15, 144 h.
For series [18], the system named is Hepatitis B virus. Briefly: Antiviral activity against Hepatitis B virus infected in human HepG2.2.15 cells assessed as inhibition of HBeAg secretion at 75 uM after 9 days by ELISA. The class given is functional. Conditions: HepG2 2.2.15, 216 h. Summed up: as §1

In general, inhibition refers to the change of the read-out against control, counted positive when it falls. One may read the CC50 as the concentration at which the toxic effect on the cells reaches its halfway point. By viability is commonly meant the share of living cells, or the viability signal relative to a control. With `COc1cc(/C=C/C(=O)O/N=C/c2ccco2)cc2c1OCO2`, the “Ratio CC50/IC50” value in [1] was 10.89. For the same compound, the inhibition at 150 µM was 51.5% in [2], 56.3% in [10] and 52% in series [14]. The inhibition at 37.5 µM in series [3] stood at 30.5%; in series [4] it was 24.9%; in series [6] it was 31%; in series [8] it was 36.5%; in series [17], 27.6%. Also, the inhibition at 300 µM in series [5] amounted to 70.7%; in series [9] it was 77.2%; in [12], 66.2%; in series [15], 57.4%. Further, in [7], the CC50 at 216 h was determined as 820 µM. In addition, the inhibition at 75 µM in series [11] amounted to 57.7%; in series [13], 38.8%; in series [18], 56.9%. Further, in [16], the viability at 300 µM was 89.3%.

For `COc1cc(/C=C/C(=O)O/N=C/c2ccccn2)cc2c1OCO2`, the “Ratio CC50/IC50” value in [1] is 8.85. Also, the values for the inhibition at 150 µM in series [2], in series [10] and in series [14] were 45.5%, 41.2% and 54.5%, respectively. Further, the inhibition at 37.5 µM in series [3] was 36.7%; in series [4], 25.3%; in [6], 30%; in [8], 30.4%; in series [17] it was 26.9%. The inhibition at 300 µM came out at 76.6% in [5], 81.3% in series [9], 58.5% in [12] and 52.9% in [15]. The CC50 at 216 h in [7] was found to be 645 µM. For the same compound, the inhibition at 75 µM in series [11] is 65.8%; in series [13], 27.2%; in series [18], 57.3%. Besides, in [16], the viability at 300 µM stood at 67.2%.

For the compound `Nc1ccn([C@@H]2CS[C@H](CO)O2)c(=O)n1` [LAMIVUDINE], the “Ratio CC50/IC50” value in series [1] is 2.13. For the same compound, the inhibition at 150 µM in [2] amounted to 23.9%; in series [10] it was 28.6%; in series [14], 81.6%. The inhibition at 37.5 µM in series [3] was 69.4%; in series [4], 7.98%; in [6], 18.4%; in series [8], 25.2%; in series [17], 38.6%. The inhibition at 300 µM in series [5] turned out to be 43.6%; in series [9] it was 60.4%; in series [12] it was 37.3%; in [15], 71.6%. Moreover, the CC50 at 216 h in series [7] is 568 µM. In addition, the inhibition at 75 µM in series [11] was found to be 33.1%; in series [13], 22%; in series [18], 34.2%. For the same compound, the viability at 300 µM in series [16] turned out to be 75.2%.

For the compound `O=C(/C=C/c1ccc2c(c1)OCO2)O/N=C/c1ccccn1`, in [1], the “Ratio CC50/IC50” value worked out at 40.82. Moreover, the inhibition at 150 µM in series [2] worked out at 55.9%; in series [10], 63.8%; in series [14], 72.2%. Further, the inhibition at 37.5 µM in series [3] worked out at 58.4%; in [4], 55.4%; in [6], 82.5%; in series [8], 70.7%; in series [17] it was 38.1%. The inhibition at 300 µM in [5] is 88.7%; in series [9], 93%; in series [12], 75.8%; in series [15] it was 68.8%. In addition, the CC50 at 216 h in series [7] stood at 253 µM. Further, the inhibition at 75 µM in series [11] came to 78.4%; in series [13], 58%; in series [18] it was 89.8%. The viability at 300 µM in series [16] was found to be 35.1%.
